Measurements as given in ChEMBL document CHEMBL1141182, “Selective benzopyranone and pyrimido[2,1-a]isoquinolin-4-one inhibitors of DNA-dependent protein kinase: synthesis, structure-activity studies, and radiosensitization of a human tumor cell line in vitro” (J Med Chem, 2005).

Assays:
[1] = molecular target: DNA-dependent protein kinase catalytic subunit (Homo sapiens, UniProt P78527); assay: Inhibition of DNA dependent protein kinase isolated from HeLa cells; type: cell-free
[2] = molecular target: T1, Serine/threonine-protein kinase ATR (Homo sapiens, UniProt Q13535); assay: Inhibition of ATR kinase using rabbit polyclonal antisera; No inhibition observed at 100 uM; set-up: species or system Oryctolagus cuniculus; settings: target entry is the homologue from another species
[3] = molecular target: T2, Serine-protein kinase ATM (Homo sapiens, UniProt Q13315); assay: Inhibition of ATM kinase using rabbit polyclonal antisera; No inhibition observed at 100 uM; set-up: species or system Oryctolagus cuniculus; settings: target entry is the homologue from another species
[4] = molecular target: Phosphatidylinositol 4,5-bisphosphate 3-kinase catalytic subunit alpha isoform (Homo sapiens, UniProt P42336); assay: Inhibition of Phosphatidylinositol 3-kinase
Summary of the method: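 PI 3-kinase assay run following a prior method, with baculovirus-derived recombinant human p110α and p85α.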

[5] = molecular target: Serine/threonine-protein kinase mTOR (Homo sapiens, UniProt P42345); assay: Inhibition of mTOR protein isolated from HeLa cells
Summary of the method: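 mTOR immunoprecipitated from HeLa cell cytoplasmic extract. Activity measured following a prior method, with recombinant PHAS-1 as substrate.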

[6] = molecular target: T1, Serine/threonine-protein kinase ATR; assay: Inhibition of ATR kinase using rabbit polyclonal antisera; set-up: species or system Oryctolagus cuniculus; settings: target entry is the homologue from another species
Summary of the method: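 ATR kinase activity measured following earlier published methods, using antisera raised against ATR amino acids 400–480.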

[7] = molecular target: T2, Serine-protein kinase ATM; assay: Inhibition of ATM kinase using rabbit polyclonal antisera; set-up: species or system Oryctolagus cuniculus; settings: target entry is the homologue from another species
Summary of the method: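 ATM kinase activity assayed following a previously published method, using rabbit polyclonal antisera raised against the COOH-terminal 400 amino acids of ATM.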

T2 sequence (Q13315 whole entry, canonical isoform): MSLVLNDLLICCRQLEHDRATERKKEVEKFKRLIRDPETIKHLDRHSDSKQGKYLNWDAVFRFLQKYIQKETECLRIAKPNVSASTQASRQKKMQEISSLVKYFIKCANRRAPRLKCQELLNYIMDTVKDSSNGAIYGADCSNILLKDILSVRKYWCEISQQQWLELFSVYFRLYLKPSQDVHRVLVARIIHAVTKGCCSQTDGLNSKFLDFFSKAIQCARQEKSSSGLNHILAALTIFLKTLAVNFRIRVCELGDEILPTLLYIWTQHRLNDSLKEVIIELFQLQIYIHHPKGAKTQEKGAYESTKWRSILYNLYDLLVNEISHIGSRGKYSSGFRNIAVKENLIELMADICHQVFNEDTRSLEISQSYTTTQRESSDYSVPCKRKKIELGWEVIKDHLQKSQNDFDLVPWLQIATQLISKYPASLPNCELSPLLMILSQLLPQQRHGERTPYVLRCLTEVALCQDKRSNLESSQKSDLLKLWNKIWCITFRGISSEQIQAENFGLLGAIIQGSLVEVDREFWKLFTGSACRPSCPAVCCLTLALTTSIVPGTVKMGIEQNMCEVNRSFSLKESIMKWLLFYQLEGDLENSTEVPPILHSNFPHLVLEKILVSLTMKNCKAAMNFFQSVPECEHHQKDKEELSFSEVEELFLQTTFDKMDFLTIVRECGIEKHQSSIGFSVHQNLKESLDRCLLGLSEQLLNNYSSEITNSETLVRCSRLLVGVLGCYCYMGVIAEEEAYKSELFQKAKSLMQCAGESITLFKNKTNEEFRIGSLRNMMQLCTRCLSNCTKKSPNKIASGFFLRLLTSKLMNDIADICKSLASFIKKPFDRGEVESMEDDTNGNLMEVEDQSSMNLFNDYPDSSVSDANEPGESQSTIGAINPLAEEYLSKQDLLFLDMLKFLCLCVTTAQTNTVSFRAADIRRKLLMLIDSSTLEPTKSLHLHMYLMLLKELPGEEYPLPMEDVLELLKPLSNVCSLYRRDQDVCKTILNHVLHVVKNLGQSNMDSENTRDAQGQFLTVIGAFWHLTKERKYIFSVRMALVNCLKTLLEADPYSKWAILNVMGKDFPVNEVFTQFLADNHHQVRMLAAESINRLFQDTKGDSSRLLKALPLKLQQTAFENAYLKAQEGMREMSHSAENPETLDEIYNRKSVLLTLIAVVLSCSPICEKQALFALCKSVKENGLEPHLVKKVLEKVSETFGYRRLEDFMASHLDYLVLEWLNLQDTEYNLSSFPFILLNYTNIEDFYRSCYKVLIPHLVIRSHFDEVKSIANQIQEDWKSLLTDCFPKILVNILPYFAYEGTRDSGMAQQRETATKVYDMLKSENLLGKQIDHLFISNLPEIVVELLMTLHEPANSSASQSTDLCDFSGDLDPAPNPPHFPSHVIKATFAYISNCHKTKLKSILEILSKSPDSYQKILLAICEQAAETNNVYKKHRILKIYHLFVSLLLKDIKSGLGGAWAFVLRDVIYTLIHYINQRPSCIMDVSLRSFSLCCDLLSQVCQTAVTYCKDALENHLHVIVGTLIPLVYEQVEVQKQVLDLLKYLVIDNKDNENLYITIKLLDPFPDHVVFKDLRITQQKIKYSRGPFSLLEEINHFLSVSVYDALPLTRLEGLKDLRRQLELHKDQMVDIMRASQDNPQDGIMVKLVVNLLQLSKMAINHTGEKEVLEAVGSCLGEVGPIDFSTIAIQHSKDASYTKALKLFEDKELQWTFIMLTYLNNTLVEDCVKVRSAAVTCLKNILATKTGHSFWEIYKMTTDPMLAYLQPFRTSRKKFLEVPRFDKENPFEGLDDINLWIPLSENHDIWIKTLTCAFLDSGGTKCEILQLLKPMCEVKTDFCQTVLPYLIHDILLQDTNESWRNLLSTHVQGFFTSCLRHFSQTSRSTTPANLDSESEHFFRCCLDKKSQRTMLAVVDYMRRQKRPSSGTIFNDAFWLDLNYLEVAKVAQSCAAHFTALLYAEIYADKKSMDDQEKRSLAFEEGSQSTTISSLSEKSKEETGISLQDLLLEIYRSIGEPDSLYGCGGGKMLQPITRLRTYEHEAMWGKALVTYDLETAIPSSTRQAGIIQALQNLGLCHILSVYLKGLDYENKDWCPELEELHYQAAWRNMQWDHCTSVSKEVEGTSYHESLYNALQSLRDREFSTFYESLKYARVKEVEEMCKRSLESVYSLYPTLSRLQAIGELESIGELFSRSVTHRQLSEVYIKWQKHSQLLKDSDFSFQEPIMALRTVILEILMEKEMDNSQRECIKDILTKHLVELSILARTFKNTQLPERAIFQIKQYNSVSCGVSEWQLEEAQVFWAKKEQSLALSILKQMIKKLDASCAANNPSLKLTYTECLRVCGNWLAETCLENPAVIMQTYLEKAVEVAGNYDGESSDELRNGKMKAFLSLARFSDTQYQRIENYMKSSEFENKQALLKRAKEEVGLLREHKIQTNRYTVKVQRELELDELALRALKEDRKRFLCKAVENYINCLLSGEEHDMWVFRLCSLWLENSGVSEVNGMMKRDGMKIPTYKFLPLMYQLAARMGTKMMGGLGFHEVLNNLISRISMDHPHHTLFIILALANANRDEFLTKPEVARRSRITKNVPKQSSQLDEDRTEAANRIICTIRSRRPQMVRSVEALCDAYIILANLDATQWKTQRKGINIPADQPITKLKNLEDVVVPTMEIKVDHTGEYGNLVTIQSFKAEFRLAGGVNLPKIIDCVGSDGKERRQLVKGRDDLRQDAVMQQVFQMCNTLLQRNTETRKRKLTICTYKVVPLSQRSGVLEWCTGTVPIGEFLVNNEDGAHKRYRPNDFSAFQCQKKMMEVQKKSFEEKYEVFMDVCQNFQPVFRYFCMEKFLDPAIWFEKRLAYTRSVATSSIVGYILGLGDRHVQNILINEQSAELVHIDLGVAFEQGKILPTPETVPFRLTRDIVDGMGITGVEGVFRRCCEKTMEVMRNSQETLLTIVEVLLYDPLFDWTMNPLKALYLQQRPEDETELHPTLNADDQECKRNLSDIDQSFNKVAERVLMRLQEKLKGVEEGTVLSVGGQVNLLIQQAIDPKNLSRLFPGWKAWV
Chain of Phosphatidylinositol 4,5-bisphosphate 3-kinase catalytic subunit alpha isoform (P42336 whole entry, canonical isoform): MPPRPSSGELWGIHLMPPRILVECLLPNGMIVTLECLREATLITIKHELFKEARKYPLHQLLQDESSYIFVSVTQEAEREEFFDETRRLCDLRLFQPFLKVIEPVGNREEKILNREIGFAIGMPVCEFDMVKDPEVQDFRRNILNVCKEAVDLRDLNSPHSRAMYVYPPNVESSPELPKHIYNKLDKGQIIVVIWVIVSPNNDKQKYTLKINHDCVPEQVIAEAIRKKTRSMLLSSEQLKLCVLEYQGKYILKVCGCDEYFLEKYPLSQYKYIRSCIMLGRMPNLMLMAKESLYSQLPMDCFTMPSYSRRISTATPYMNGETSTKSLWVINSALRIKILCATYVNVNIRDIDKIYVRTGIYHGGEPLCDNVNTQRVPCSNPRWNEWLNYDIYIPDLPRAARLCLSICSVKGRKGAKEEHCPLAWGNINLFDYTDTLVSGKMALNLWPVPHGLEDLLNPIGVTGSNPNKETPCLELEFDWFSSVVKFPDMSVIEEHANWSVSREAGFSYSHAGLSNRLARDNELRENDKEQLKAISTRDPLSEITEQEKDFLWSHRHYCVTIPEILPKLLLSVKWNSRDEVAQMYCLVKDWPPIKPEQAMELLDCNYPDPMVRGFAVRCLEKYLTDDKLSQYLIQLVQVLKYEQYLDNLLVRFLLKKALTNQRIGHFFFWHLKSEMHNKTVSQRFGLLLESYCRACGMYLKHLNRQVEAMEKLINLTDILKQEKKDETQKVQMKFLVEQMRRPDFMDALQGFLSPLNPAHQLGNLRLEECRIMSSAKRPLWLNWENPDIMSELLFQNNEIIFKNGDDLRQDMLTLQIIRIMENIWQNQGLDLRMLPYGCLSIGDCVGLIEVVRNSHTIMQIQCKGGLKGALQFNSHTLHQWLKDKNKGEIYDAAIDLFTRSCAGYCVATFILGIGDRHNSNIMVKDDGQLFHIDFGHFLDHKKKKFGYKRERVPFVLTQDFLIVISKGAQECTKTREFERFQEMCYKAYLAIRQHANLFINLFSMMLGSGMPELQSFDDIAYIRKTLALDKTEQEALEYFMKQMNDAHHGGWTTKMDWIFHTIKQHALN

| Structure (SMILES) | IC50 [1] | also measured |
| --- | --- | --- |
| Nc1cccc(-c2cc(=O)c3ccc4ccccc4c3o2)c1 | > 10 µM | – |
| CC(O)CNc1cc(=O)n2ccc3ccccc3c2n1 (stereo not given) | > 10 µM | – |
| O=c1cc(N2CCOc3ccccc32)oc2c1ccc1ccccc12 | > 10 µM | – |
| O=c1cc(NCC2CCCO2)oc2c1ccc1ccccc12 (stereo not given) | > 10 µM | – |
| O=c1cc(-c2cccc(Cl)c2)oc2c1ccc1ccccc12 | > 10 µM | – |
| O=c1cc(N2CCCC2)nc2c3ccccc3ccn12 | 6.68 µM | – |
| CC1(C)CN(c2cc(=O)n3ccc4ccccc4c3n2)CCO1 | 6.71 µM | – |
| C#CCCN(C)c1cc(=O)n2ccc3ccccc3c2n1 | > 10 µM | – |
| O=c1cc(N(CCO)CCO)nc2c3ccccc3ccn12 | > 10 µM | – |
| O=c1cc(N2CCOCC2)oc2c1ccc1ccccc12 | – | IC50 [2]: > 100 µM; IC50 [3]: > 100 µM |
| O=c1cc(N2CCC(O)C2)oc2c1ccc1ccccc12 (stereo not given) | 9.27 µM | – |
| O=c1cc(NCC(O)CO)nc2c3ccccc3ccn12 (stereo not given) | 8.46 µM | – |
| O=c1cc(NCCOc2ccccc2Br)oc2c1ccc1ccccc12 | > 10 µM | – |
| O=c1cc(N2CCC[C@H](CO)C2)oc2c1ccc1ccccc12 | > 10 µM | – |
| O=c1cc(-c2ccc(F)cc2)oc2c1ccc1ccccc12 | > 10 µM | – |
| O=c1cc(-c2ccccc2[N+](=O)[O-])oc2c1ccc1ccccc12 | > 10 µM | – |
| O=c1cc(N2CCNCC2)oc2c1ccc1ccccc12 | > 10 µM | – |
| CN1CCN(c2cc(=O)c3ccc4ccccc4c3o2)CC1 | > 10 µM | – |
| Nc1ccccc1-c1cc(=O)c2ccc3ccccc3c2o1 | > 10 µM | – |
| CC(C)(C)c1ccc(-c2cc(=O)c3ccc4ccccc4c3o2)cc1 | > 10 µM | – |
| CN1CCN(c2cc(=O)n3ccc4ccccc4c3n2)CC1 | > 10 µM | – |
| O=c1cc(-c2ccccc2)oc2ccccc12 [FLAVONE] | > 10 µM | – |
| O=c1cc(N2CCSCC2)c2cc3ccccc3cc2o1 | 5.15 µM | – |
| O=c1cc(N2CCOC(CO)C2)nc2c3ccccc3ccn12 (stereo not given) | > 10 µM | – |
| Nc1ccc(-c2cc(=O)c3ccc4ccccc4c3o2)cc1 | 7.7 µM | – |
| O=c1cc(N2CC[C@@H](O)C2)nc2c3ccccc3ccn12 | 6.49 µM | – |

| Structure (SMILES) | IC50 [1] | also measured |
| --- | --- | --- |
| O=c1cc(N2CC[S+]([O-])CC2)oc2c(-c3ccccc3)cccc12 | 5.71 µM | – |
| CN(CCO)c1cc(=O)n2ccc3ccccc3c2n1 | > 10 µM | – |
| O=c1cc(N(CCO)Cc2ccccc2)nc2c3ccccc3ccn12 | > 10 µM | – |
| CCC1CN(c2cc(=O)n3ccc4ccccc4c3n2)CCO1 (stereo not given) | > 10 µM | – |
| O=c1cc(N2CCCCC2)c2ccccc2o1 | 8.81 µM | – |
| CC1CCC(C)N(c2cc(=O)n3ccc4ccccc4c3n2)C1 (stereo not given) | > 10 µM | – |
| Cc1ccc2oc(=O)cc(N3CCOCC3)c2c1 | 5.35 µM | – |
| O=c1cc(N2CCCC2)oc2c1ccc1ccccc12 | 6.17 µM | – |
| O=c1cc(N2CCOCC2)oc2c(-c3ccccc3)cccc12 [LY-294002] | – | IC50 [6]: > 100 µM; IC50 [7]: > 100 µM |
| CC1CN(c2cc(=O)c3ccc4ccccc4c3o2)CCO1 (stereo not given) | – | IC50 [2]: > 100 µM; IC50 [3]: > 100 µM; IC50 [5]: 4.8 µM; IC50 [4]: 2.4 µM |
| COc1cccc2c(N3CCOCC3)cc(=O)oc12 | 10.9 µM | – |
| O=c1cc(-c2ccc([N+](=O)[O-])cc2)oc2c1ccc1ccccc12 | > 10 µM | – |
| O=c1cc(NCC(O)c2cccc(O)c2)nc2c3ccccc3ccn12 (stereo not given) | > 10 µM | – |
| O=c1cc(-c2ccccc2F)oc2c1ccc1ccccc12 | 8.59 µM | – |
| COc1ccc2c(N3CCOCC3)cc(=O)oc2c1 | 11.3 µM | – |
| O=c1cc(-c2cccc([N+](=O)[O-])c2)oc2c1ccc1ccccc12 | > 10 µM | – |
| OCCOCC/N=c1\cc(O)c2ccc3ccccc3c2o1 | > 10 µM | – |
| O=c1cc(NCC2CCCO2)nc2c3ccccc3ccn12 (stereo not given) | > 10 µM | – |
| O=c1cc(-c2cccc(F)c2)oc2c1ccc1ccccc12 | 5.71 µM | – |
| COc1cccc2oc(=O)cc(N3CCOCC3)c12 | > 10 µM | – |
| CN(CC(O)c1ccccc1)c1cc(=O)n2ccc3ccccc3c2n1 (stereo not given) | 10.5 µM | – |
| Cc1cccc2c(N3CCOCC3)cc(=O)oc12 | 8.05 µM | – |
| O=c1cc(-c2ccc(Cl)cc2)oc2c1ccc1ccccc12 | > 10 µM | – |
| O=c1cc(NCCO)nc2c3ccccc3ccn12 | > 10 µM | – |
| O=c1cc(-c2ccncc2)oc2c1ccc1ccccc12 | > 10 µM | – |
| O=c1cc(-c2ccccc2Cl)oc2c1ccc1ccccc12 | > 10 µM | – |

More lines, in order of falling IC50 [1], values ahead:

| IC50 [1] | Structure (SMILES) | also measured |
| --- | --- | --- |
| 4.98 µM | O=c1cc(-c2ccccc2)oc2c1ccc1ccccc12 [ALPHA-NAPHTHOFLAVONE] | – |
| 4.82 µM | O=c1cc(N2CCOCC2)c2ccccc2o1 | – |
| 4.67 µM | O=c1cc(N2CCCCC2)oc2c(-c3ccccc3)cccc12 | IC50 [4]: > 100 µM |
| 4.14 µM | CC1CN(c2cc(=O)c3ccc4ccccc4c3o2)CC(C)O1 (stereo not given) | – |
| 3.81 µM | O=c1cc(N2CCCCC2)oc2c1ccc1ccccc12 | – |
| 3.52 µM | CC1(C)CN(c2cc(=O)c3ccc4ccccc4c3o2)CCO1 | – |
| 3.27 µM | O=c1cc(N2CCOCC2)c2cc(Cl)ccc2o1 | – |
| 3.25 µM | C[C@@H]1CN(c2cc(=O)n3ccc4ccccc4c3n2)C[C@H](C)O1 | – |
| 3.24 µM | O=c1cc(N2CCOCC2)c2cc3ccccc3cc2o1 | – |
| 3.19 µM | O=c1cc(N2C[C@H]3C[C@@H]2CO3)oc2c1ccc1ccccc12 | – |
| 2.81 µM | O=c1cc(N2CC=CC2)nc2c3ccccc3ccn12 | – |
| 2.24 µM | O=c1cc(N2CCOCC2)oc2ccc(-c3ccccc3)cc12 | – |
| 2.01 µM | O=c1cc(N2CCCOCC2)oc2c1ccc1ccccc12 | – |
| 2 µM | O=c1cc(N2CCOCC2)nc2ccccn12 | – |
| 1.92 µM | O=c1cc(-c2cccnc2)oc2c1ccc1ccccc12 | – |
| 1.9 µM | O=c1cc(N2CCOCC2)c2c(ccc3ccccc32)o1 | – |
| 1.75 µM | COc1ccc2oc(=O)cc(N3CCOCC3)c2c1 | – |
| 1.69 µM | O=c1cc(N2CCSCC2)nc2c3ccccc3ccn12 | – |
| 1.65 µM | Cc1cccc2c(=O)cc(N3CCOCC3)oc12 | – |
| 1.61 µM | O=c1cc(N2CCSCC2)oc2c(-c3ccccc3)cccc12 | IC50 [4]: > 100 µM |
| 1.38 µM | O=c1cc(N2CCSCC2)oc2c1ccc1ccccc12 | – |
| 1.2 µM | COc1cccc2c(=O)cc(N3CCOCC3)oc12 | – |
| 0.95 µM | COc1ccc2c(=O)cc(N3CCOCC3)oc2c1 | – |
| 0.39 µM | O=c1cc(N2CCOCC2)oc2cc3ccccc3cc12 | – |
| 0.36 µM | O=c1cc(N2CCOCC2)oc2c3c(ccc12)CCCC3 | – |
| 0.28 µM | O=c1cc(N2CCOCC2)nc2c3ccccc3ccn12 | IC50 [2]: > 100 µM; IC50 [3]: > 100 µM; IC50 [5]: 5.3 µM; IC50 [4]: > 100 µM |
| 0.26 µM | S=c1cc(N2CCOCC2)oc2c1ccc1ccccc12 | – |
